Measurements: article PMC8842081 (The Journal of Biological Chemistry, 2022)
“Also recorded” adds a separate entry of the source. Where no end group is shown, it is not given here.

Assays:
RSPO2–BMPR1A interaction = assay: Cell surface–binding assay, RSPO2-AP on BMPR1A-transfected HEK293T cells; type: cell-based, human; conditions: for RSPO2 binding to BMPR1A transfected cells / RSPO2–BMPR1A binding after long-term dendrimer treatment: 20 μM dendrimer; for RSPO2 binding to BMPR1A transfected cells: n = 3; for RSPO2–BMPR1A binding after long-term dendrimer treatment: 16 h
Outline: (§1)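 HEK293T cells were transfected with BMPR1A-HA or LGR4. They were incubated with RSPO2-AP or RSPO3-AP conditioned medium from transiently transfected HEK293T cells, plus 20 μM dendrimer or 50 μM monomeric peptide, for 3 h or 16 h. Surface-bound AP was developed with BM-Purple chromogenic substrate, then imaged and quantified.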

[1] = tested on: pSmad1 in THP-1 AML cells; assay: Western blot of pSmad1 in THP-1 cells; type: cell-based, human; conditions: 3 days
Outline: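 THP-1 cells were exposed for 3 days to 0.5 μM unmodified or N-PEG dendrimer, or 2.0 μM C-PEG dendrimer. Lysis was in Triton or RIPA buffer with protease inhibitors, followed by boiling in Laemmli/β-mercaptoethanol at 95 °C for 5 min. SDS-PAGE immunoblots were probed for phospho-Smad1 against total Smad1 and developed by ECL.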

[2] = molecular target: RSPO2^TSP1–BMPR1A^ECD interaction (Homo sapiens, UniProt P36894); assay: In vitro competitive binding assay; conditions: for reduction of RSPO2^TSP1–BMPR1A^ECD interaction: 100 μM monomeric peptide, 3 h, AP activity, n = 2 to 3 experimental replicates
RSPO2^TSP1–BMPR1A^ECD interaction, sequence (P36894 24-152 limits assumed): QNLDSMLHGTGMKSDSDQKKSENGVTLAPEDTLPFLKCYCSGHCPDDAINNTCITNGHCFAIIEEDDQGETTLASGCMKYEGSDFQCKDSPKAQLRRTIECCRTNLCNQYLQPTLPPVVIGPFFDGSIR
Outline: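 Plates were coated overnight at 4 °C with 1 to 2 μg anti-HA and blocked 1 h in 5% BSA/TBST. HA-RSPO2 TSP1 conditioned medium was captured overnight. AP-BMPR1A ECD was then added for 3 h with 100 μM monomeric peptide (Cys→Ser; in DPBS pH 7.4) or a peptide concentration series. After TBST washes, bound AP was read with chemiluminescent substrate, and IC50 was fitted.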

[3] = tested on: BMPR1A-HA membrane staining in H1581 cells; assay: Immunofluorescence of BMPR1A-HA membrane localization in H1581 cells; type: cell-based, human; conditions: H1581 transfected with BMPR1A-HA, 0.5 μM dendrimer, 3 days
[4] = tested on: Xenopus tropicalis embryos; assay: Xenopus embryo blastocoel microinjection, phenotype; type: in vivo; conditions: 20 nl of 50 μM dendrimer into blastocoel at stage 9
Outline: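 X. tropicalis embryos from in vitro fertilization received 20 nl of 50 μM dendrimer in PBS into the blastocoel at stage 9, with bmp4 mRNA at the 4-cell stage as comparator. Embryos were cultured to tailbud stage 28 and scored blind for head size and ventral structures across two independent experiments.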

[5] = tested on: BMP4 signaling (pSmad1) in HEPG2 cells; assay: Western blot of pSmad1 in HEPG2 cells; type: cell-based, human
[6] = tested on: BMP signaling (Vent2 reporter); assay: BMP-responsive Vent2 reporter assay in Xenopus embryos; type: in vivo, Xenopus tropicalis; conditions: 20 nl of 50 μM dendrimer at stage 9, firefly normalized to Renilla
Outline: (§2)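 X. tropicalis embryos were co-injected at the 2-cell stage with 200 pg Vent-Luc (BMP) or Topflash (WNT) plus 100 pg Renilla-TK plasmid. At stage 9, 20 nl of 50 μM dendrimer in PBS went into the blastocoel; controls were bmp4 mRNA or lrp6 morpholino. Three pools of four embryos each were lysed at stage 14 to 15 for dual luciferase, firefly normalized to Renilla. Unpaired t test or one-way ANOVA.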

[7] = tested on: BMP target gene expression (sizzled); assay: Whole-mount in situ hybridization of sizzled in Xenopus gastrulae; type: in vivo, Xenopus tropicalis; conditions: 20 nl of 50 μM dendrimer at stage 9, gastrulae stage 11
Outline: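 X. tropicalis embryos were injected at stage 9 into the blastocoel with 20 nl of 50 μM dendrimer in PBS; bmp4 mRNA injected radially at the 4-cell stage served as control. Embryos were fixed at gastrula stage 11 and processed by whole-mount in situ hybridization with a digoxigenin-labeled antisense sizzled probe. The sizzled-expressing area was quantified, pooled from two independent experiments.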

THP-1 cells = assay: Flow cytometry of CD11B^+ THP-1 cells; type: cell-based, human; conditions: THP-1, 3 days, 0.5/1.0/1.5 μM nonmodified, 2.0/3.0 μM N-PEG, 3.0/4.0 μM C-PEG dendrimer
[8] = tested on: WNT-mediated activation of β-catenin in H1581 cells; assay: Western blot of activated β-catenin in H1581 cells treated with WNT3A; type: cell-based, human; conditions: 0.5 μM dendrimer
[9] = tested on: P38 MAPK and P44/42 MAPK phosphorylation in HEPG2 cells; assay: Western blot of pP38 and pP44/42 MAP kinases in HEPG2 cells; type: cell-based, human; conditions: HEPG2, BMP4 + RSPO2, 0.5 μM dendrimer, 1 h, starved overnight
RSPO3 binding to BMPR1A = assay: Cell surface–binding assay, RSPO3-AP on BMPR1A-transfected HEK293T cells; type: cell-based, human; conditions: 20 μM non-PEGylated dendrimer, 3 h; n = 3
Outline: as §1

[10] = tested on: WNT signaling (TopFlash reporter); assay: WNT-responsive TopFlash reporter assay in Xenopus embryos; type: in vivo, Xenopus tropicalis; conditions: 20 nl of 50 μM dendrimer at stage 9, firefly normalized to Renilla
Outline: as §2

pSmad1 in H1581 cells = assay: Western blot of pSmad1 in H1581 cells; type: cell-based, human; conditions: H1581 (elevated RSPO2), 0.5 μM dendrimer, 3 days
LGR4 = assay: Cell surface–binding assay, RSPO2-AP on LGR4-transfected HEK293T cells; type: cell-based, human; conditions: 20 μM dendrimer, 3 h
Outline: as §1

[11] = 0.5 μM nonmodified or N-PEG dendrimer

(PEG-KMTMR)8-Lys4-Lys2-Lys-β-Ala [N-PEG KR^d]
RSPO2 binding to BMPR1A transfected cells (RSPO2–BMPR1A interaction; 3 h): no effect

(PEG-RNNRTSGFKW)8-Lys4-Lys2-Lys-β-Ala [N-PEG RW^d]
RSPO2 binding to BMPR1A transfected cells (RSPO2–BMPR1A interaction; 3 h): abolished RSPO2 binding | RSPO2–BMPR1A binding after long-term dendrimer treatment (RSPO2–BMPR1A interaction): completely disrupt RSPO2–BMPR1A binding

(RNNRTSGFKW-PEG)8-Lys4-Lys2-Lys-β-Ala [C-PEG RW^d]
pSmad1 induction in THP-1 cells ([1]; 2.0 μM C-PEG dendrimer): Elevated pSmad1 levels

DTILSPTIAE [DE]
reduction of RSPO2^TSP1–BMPR1A^ECD interaction [2]: greater than 50%

KMTMR [KR]
pSmad1 induction in THP-1 cells [1, 11]: but not KR^d treatment | increase in the number of cells showing BMPR1A-HA membrane staining [3]: but not KR^d treatment | RSPO2 binding to BMPR1A transfected cells (RSPO2–BMPR1A interaction; 3 h): no effect | effect on RSPO2–BMPR1A interaction in vitro (Fig. S2A) ([2]; peptide treatment, concentration not given): did not affect RSPO2–BMPR1A interaction | embryotoxicity [4]: no embryotoxicity

PEG-RW: RW peptide mini-PEGylated at both N and C termini ({mini‑PEG}-RNNRTSGFKW-{mini‑PEG})
inhibition of RSPO2-AP binding to BMPR1A-transfected cells, short-term (RSPO2–BMPR1A interaction; 50 μM PEGylated monomeric peptide, 3 h): inhibited RSPO2–BMPR1A interaction

RNNRTSGFKW [RW]
pSmad1 level without simultaneous treatment of RSPO2 ([5]; HEPG2, 0.5 μM dendrimer, 3 days): no effect on pSmad1 level | rescue of RSPO2-mediated decrease of pSmad1 levels ([5]; HEPG2, BMP4 + RSPO2, 0.5 μM dendrimer, 1 h, starved 3 h): rescued the RSPO2-mediated | rescue of RSPO3-mediated decrease of pSmad1 levels ([5]; HEPG2, BMP4 + RSPO3, 0.5 μM dendrimer, 1 h, starved 3 h): not the RSPO3-mediated decrease of pSmad1 levels | endogenous BMP signaling (Vent2 reporter) [6]: enhanced endogenous BMP signaling | sizzled expression [7]: expanded BMP target gene expression (sizzled) toward the dorsal side | pSmad1 induction in THP-1 cells [1, 11]: induced pSmad1 | increase in the number of cells showing BMPR1A-HA membrane staining [3]: approximately threefold | induction of the number of CD11B^+ cells (THP-1 cells): ~10 fold | WNT-mediated activation of β-catenin [8]: no effect | RSPO2 binding to BMPR1A transfected cells (RSPO2–BMPR1A interaction; 3 h): abolished RSPO2 binding | RSPO2–BMPR1A binding after long-term dendrimer treatment (RSPO2–BMPR1A interaction): completely disrupt RSPO2–BMPR1A binding | rescue of RSPO2-mediated decrease of pP38 and pP44/42 levels [9]: rescued the RSPO2-mediated decrease of pP38 and pP44/42 levels | RSPO3 binding to BMPR1A transfected cells (RSPO3 binding to BMPR1A): unable to abolish RSPO3 binding | reduction of RSPO2^TSP1–BMPR1A^ECD interaction [2]: strongest inhibition; also recorded: greater than 50% | WNT signaling (TopFlash reporter) [10]: no effect on WNT signaling | phosphorylation of Smad1 (pSmad1 in H1581 cells): increased phosphorylation of Smad1 | RSPO2 binding to LGR4 transfected cells (LGR4): without affecting LGR4 binding | embryotoxicity ([4]; listed as RW^d): no Xenopus embryotoxicity

SRRSKMTMRHSPG [SG]
reduction of RSPO2^TSP1–BMPR1A^ECD interaction [2]: greater than 50%
